Measured values: ChEMBL document CHEMBL1139610, “Design, synthesis, and biological evaluation of novel 4-hydro-quinoline-3-carboxamide derivatives as an immunomodulator” (2005)

Key:
Type in all cases: functional
[1] = molecular target: T1, Tumor necrosis factor (Mus musculus) (UniProt P06804); assay: In vitro percent inhibition of tumor necrosis factor, alpha secreted by macrophage at the dose 1 ug/mL
T1 sequence (whole entry): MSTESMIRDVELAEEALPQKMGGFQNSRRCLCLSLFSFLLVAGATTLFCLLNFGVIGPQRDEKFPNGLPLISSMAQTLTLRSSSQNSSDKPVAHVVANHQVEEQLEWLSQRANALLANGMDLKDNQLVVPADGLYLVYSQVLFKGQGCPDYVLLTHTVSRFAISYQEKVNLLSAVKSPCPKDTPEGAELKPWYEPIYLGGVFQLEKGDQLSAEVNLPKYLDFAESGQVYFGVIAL
In short: (§1)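 RAW264.7 macrophages in RPMI 1640 with 10% FCS, 2 mM glutamine, gentamycin; seeded 2×10^5/mL, grown ~3 days to confluence at 37 °C, 5% CO2; LPS 10 µg/mL plus drug at final 1, 10 or 100 µg/mL for 24 h; supernatant TNF-α by ELISA; %inhibition = (control mean − drug mean)/control mean.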

[2] = molecular target: T1, Tumor necrosis factor (Mus musculus); assay: In vitro percent inhibition of tumor necrosis factor, alpha secreted by macrophage at the dose 100 ug/mL; in short: as §1
[3] = In vitro percent inhibition of LPS induced B-cell proliferation at the dose 1 ug/mL
In short: (§2)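 Splenocyte single-cell suspension (red cells lysed, 0.16 M NH4Cl-Tris), RPMI-1640 + 10% FBS, 2.5×10^6/mL; LPS 10 µg/mL stimulation with drug at final 1, 10 or 100 µg/mL, triplicate wells; cultured 72 h, 37 °C, [3H]thymidine pulse 0.5 µCi last 16 h, β-counting; %inhibition = (control mean − drug mean)/control mean.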

[4] = In vitro percent inhibition of ConA induced T-cell proliferation at the dose 1 ug/mL
In short: (§3)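 Spleen cells sieved to single-cell suspension, red cells lysed with 0.16 M NH4Cl-Tris, washed, in RPMI-1640 + 10% FBS; seeded at 2.5×10^6/mL, stimulated with ConA 0.5 µg/mL, drug final 1, 10 or 100 µg/mL, triplicates; 72 h at 37 °C, [3H]thymidine 0.5 µCi for final 16 h; cpm counted; %inhibition = (control − drug)/control.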

[5] = In vitro percent inhibition of LPS induced B-cell proliferation at the dose 10 ug/mL; in short: as §2
[6] = In vitro percent inhibition of ConA induced T-cell proliferation at the dose 10 ug/mL; in short: as §3
[7] = In vitro percent inhibition of LPS induced B-cell proliferation at the dose 100 ug/mL; in short: as §2
[8] = In vitro percent inhibition of ConA induced T-cell proliferation at the dose 100 ug/mL; in short: as §3
[9] = molecular target: T1, Tumor necrosis factor (Mus musculus); assay: In vitro percent inhibition of tumor necrosis factor, alpha secreted by macrophage at the dose 10 ug/mL; in short: as §1

Row | SMILES | inhibition [1] | inhibition [2] | inhibition at 1 µg/mL [3] | inhibition at 1 µg/mL [4] | inhibition at 10 µg/mL [5] | inhibition at 10 µg/mL [6] | inhibition at 100 µg/mL [7] | inhibition at 100 µg/mL [8] | inhibition [9]
1 | CSc1cccc2c(O)c(C(=O)N(C)c3ccccc3)cnc12 | 2.08% | -9.52% | -2.46% | 11.4% | 36.5% | 52.4% | 71.7% | 81.7% | 
2 | CN(C(=O)c1cnc2ccccc2c1O)c1ccccc1 | 7.59% | -1.33% | 17.7% | -7.55% | 8.46% | 24.9% | 32.4% | -9.33% | 
3 | Cc1cc(C)c2ncc(C(=O)N(C)c3ccccc3)c(O)c2c1 |  |  |  | 1.84% |  | 12.9% |  | 47.1% | 
4 | O=C(Nc1ccccc1)c1cnc2cc(Cl)ccc2c1O | 10.5% | 23.1% | -2.65% | 16.7% | 12.3% | 32.6% | 27.1% | 22.3% | 10.4%
5 | O=C(O)c1ccc(NC(=O)c2cnc3ccc(Cl)cc3c2O)cc1 | 0.78% | -5.35% | 17.8% | 12.7% | 52.9% | 61.5% | 87% | 98.9% | 32.1%
6 | Cc1cc(C)c2ncc(C(=O)NCCN(C)C)c(O)c2c1 |  |  |  | 0.95% |  | 38.5% |  | 99.6% | 
7 | CN(C)CC(C)(C)CNC(=O)c1cnc2cc(F)ccc2c1O |  |  |  | 20.8% |  | 37.2% |  | 96.3% | 
8 | COc1ccc2c(O)c(C(=O)NCCN(C)C)cnc2c1 |  |  |  | -40.7% |  | -15.3% |  | 92.8% | 
9 | O=C(O)c1ccc2ncc(C(=O)Nc3ccccc3)c(O)c2c1 | 15.2% |  | 82.5% | 71.3% | 80.6% | 57.5% | 48.5% | 39.8% | 15.5%
10 | Cc1ccc2ncc(C(=O)N(C)c3ccccc3)c(O)c2c1 |  |  |  | -59.3% |  | -20% |  | -1.7% | 
11 | CSc1ccc2ncc(C(=O)NCCN(C)C)c(O)c2c1 |  |  | -4.33% | -182% | -9.69% | -42.6% | 87.7% | 98.2% | 
12 | CN(C)CC(C)(C)CNC(=O)c1cnc2ccc(F)cc2c1O |  |  | 21.3% | -30.7% | 17.8% | 32.9% | 70.5% | 87.4% | 
13 | CSc1ccc2c(c1)c(O)c(C(=O)N(C)c1ccccc1)c(=O)n2C | 14.7% | 29.7% | 13.6% | 52% | 30.3% | 75.3% | 37.8% | 79.6% | 11.2%
14 | CN(C)CCNC(=O)c1cnc2ccc(Br)cc2c1O |  |  |  | -19.6% |  | 31.6% |  | 99.7% | 
15 | CN(C(=O)c1cnc2cc(F)ccc2c1O)c1ccccc1 |  |  | 4% | -46.8% | 12.5% | -21.5% | -127% | 17.1% | 
16 | O=C(Nc1ccc(N(CCO)CCO)cc1)c1cnc2ccccc2c1O | 1.82% | 30.4% | 38% | 45.8% | 75.8% | 61% | 88.5% | 99.1% | 12.1%
17 | CN(C)CCNC(=O)c1cnc2ccc([N+](=O)[O-])cc2c1O |  |  |  | 41.5% |  | 53.2% |  | 99.9% | 
